According to ChEMBL document CHEMBL1811845, “Modulation of GABAA-receptors by honokiol and derivatives: subtype selectivity and structure-activity relationship” (J Med Chem, 2011):
pEC50: −log10 of the molar value.

Columns and labels:
[1] = target: T1, GABA-A receptor; GABA-A site (alpha1/beta2 interface) (Homo sapiens) (UniProt P14867+P47870); assay: Modulation of GABA Aalpha1beta2 receptor expressed in Xenopus laevis oocytes assessed as potentiation of GABA-induced chloride current at holding potential -70 mV at 30 uM by two-microelectrode voltage clamp technique relative to GABA; type: cell-based; conditions: Oocyte
Procedure, shortened: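 Single-concentration screen at 30 μM on α1β2 receptors (cRNA 1:1) in Xenopus oocytes. Enhancement was (I(GABA+compound)/IGABA)−1. DMSO was matched in control and test solutions, maximum 0.3% in the bath.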

Oocyte = assay: Modulation of GABA alpha1beta2gamma2s receptor expressed in Xenopus laevis oocytes assessed as potentiation of GABA-induced chloride current at holding potential -70 mV by two-microelectrode voltage clamp technique relative to GABA; type: cell-based
Procedure, shortened: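 Oocytes were injected with α1, β2 and γ2s cRNAs mixed 1:1:10 and stored at 18 °C in ND96 (pH 7.4). GABA was applied at a concentration giving 3–7% of maximal current, determined for each oocyte. Enhancement was taken as (I(GABA+compound)/IGABA) − 1. Concentration–response data were fitted to a Hill equation. Control solutions carried equal DMSO, at most 0.3%.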

[2] = target: T2, GABA-A receptor alpha-1/beta-3 (Homo sapiens, UniProt P14867+P28472); assay: Modulation of GABA Aalpha1beta3 receptor expressed in Xenopus laevis oocytes assessed as potentiation of GABA-induced chloride current at holding potential -70 mV by two-microelectrode voltage clamp technique; type: cell-based, Oocyte
T2 sequence (P14867 whole entry): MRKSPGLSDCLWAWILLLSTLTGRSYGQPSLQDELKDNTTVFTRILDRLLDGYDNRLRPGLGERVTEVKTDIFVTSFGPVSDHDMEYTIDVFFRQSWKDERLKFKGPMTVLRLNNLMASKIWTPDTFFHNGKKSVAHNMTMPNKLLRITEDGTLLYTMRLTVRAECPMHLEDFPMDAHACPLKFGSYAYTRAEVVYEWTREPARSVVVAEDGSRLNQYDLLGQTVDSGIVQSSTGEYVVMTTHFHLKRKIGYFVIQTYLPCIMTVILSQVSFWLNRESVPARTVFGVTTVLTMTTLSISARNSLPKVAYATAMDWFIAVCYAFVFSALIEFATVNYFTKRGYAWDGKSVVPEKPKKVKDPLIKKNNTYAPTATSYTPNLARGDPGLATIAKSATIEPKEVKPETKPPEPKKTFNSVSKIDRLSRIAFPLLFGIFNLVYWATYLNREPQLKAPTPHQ
T2 sequence (P28472 whole entry): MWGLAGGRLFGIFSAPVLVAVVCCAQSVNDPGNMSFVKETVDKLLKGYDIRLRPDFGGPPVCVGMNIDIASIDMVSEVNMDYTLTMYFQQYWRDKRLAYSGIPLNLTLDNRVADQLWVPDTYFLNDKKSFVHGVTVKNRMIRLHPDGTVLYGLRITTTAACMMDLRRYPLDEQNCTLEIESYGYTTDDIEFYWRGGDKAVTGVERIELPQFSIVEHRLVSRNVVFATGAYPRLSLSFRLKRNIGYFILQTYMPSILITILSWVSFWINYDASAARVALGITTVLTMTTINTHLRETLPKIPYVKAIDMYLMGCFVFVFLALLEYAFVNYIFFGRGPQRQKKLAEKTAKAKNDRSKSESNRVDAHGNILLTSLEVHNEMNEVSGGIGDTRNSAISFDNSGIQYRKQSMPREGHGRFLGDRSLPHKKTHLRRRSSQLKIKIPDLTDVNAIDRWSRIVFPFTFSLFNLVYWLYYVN

[3] = target: T3, GABA-A receptor; GABA-A site (alpha1/beta2 interface) (Homo sapiens, UniProt P14867+P47870); assay: Modulation of GABA Aalpha1beta2 receptor expressed in Xenopus laevis oocytes assessed as potentiation of GABA-induced chloride current at holding potential -70 mV by two-microelectrode voltage clamp technique; type: cell-based, Oocyte
T3 sequence (P14867 whole entry): T2 sequence (P14867 whole entry)
T3 sequence (P47870 whole entry): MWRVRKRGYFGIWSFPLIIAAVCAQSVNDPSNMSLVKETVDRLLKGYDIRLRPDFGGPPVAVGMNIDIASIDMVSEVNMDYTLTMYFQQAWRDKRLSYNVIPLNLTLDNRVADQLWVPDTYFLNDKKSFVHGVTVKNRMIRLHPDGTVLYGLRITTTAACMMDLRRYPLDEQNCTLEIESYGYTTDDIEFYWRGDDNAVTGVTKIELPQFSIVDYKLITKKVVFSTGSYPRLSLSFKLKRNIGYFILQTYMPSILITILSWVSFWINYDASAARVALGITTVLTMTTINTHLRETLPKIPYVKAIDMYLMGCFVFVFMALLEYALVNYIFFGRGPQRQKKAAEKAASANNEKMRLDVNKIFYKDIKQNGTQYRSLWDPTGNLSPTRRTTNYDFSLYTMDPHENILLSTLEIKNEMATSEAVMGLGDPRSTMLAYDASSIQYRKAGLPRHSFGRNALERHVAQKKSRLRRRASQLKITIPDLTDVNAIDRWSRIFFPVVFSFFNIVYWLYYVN
Procedure, shortened: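 Stage V–VI Xenopus oocytes, defolliculated with 2 mg/mL collagenase, injected with α(1, 2, 3 or 5) and β2 cRNAs mixed 1:1, then kept at 18 °C in ND96 (pH 7.4). Enhancement = I(GABA+compound)/IGABA − 1. Curves were Hill-fitted for EC50. Bath DMSO was at most 0.3%, matched in controls.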

[4] = target: GABA-A receptor alpha-1/beta-3 (Homo sapiens) (UniProt P14867+P28472); assay: Modulation of GABA Aalpha1beta3 receptor expressed in Xenopus laevis oocytes assessed as potentiation of GABA-induced chloride current at holding potential -70 mV by two-microelectrode voltage clamp technique relative to GABA; type: cell-based; conditions: Oocyte
Procedure, shortened: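 α1β3 receptors were expressed in defolliculated stage V–VI Xenopus oocytes and kept at 18 °C in ND96, pH 7.4. Potentiation was computed as (I(GABA+compound)/IGABA)−1, and EC50 and Hill coefficient came from nonlinear fits. Matched DMSO was ≤0.3%.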

[5] = target: T1, GABA-A receptor; GABA-A site (alpha1/beta2 interface) (Homo sapiens); assay: Modulation of GABA Aalpha1beta2 receptor expressed in Xenopus laevis oocytes assessed as potentiation of GABA-induced chloride current at holding potential -70 mV by two-microelectrode voltage clamp technique relative to GABA; type: cell-based; conditions: Oocyte
Procedure, shortened: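 Oocytes were injected with α1, α2, α3 or α5 plus β2 cRNA at a 1:1 ratio and stored at 18 °C in ND96, pH 7.4. Enhancement was (I(GABA+compound)/IGABA)−1, and concentration-response data were Hill-fitted for EC50 and nH. Matched DMSO was ≤0.3%.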

## C=CCc1ccc(O)c(-c2ccc(O)c(CC=C)c2)c1 [HONOKIOL]
[1]
  Activity: 376%
Oocyte
  Smax: 1320%
[2]
  pEC50: 4.22
[3]
  pEC50: 4.41
[4]
  Smax: 878%
[5]
  Smax: 1030%
